PGC1a acetyl inh: PGC1a acetylation modulation, inhibitor mode; AID 651687; U2OS PGC1a acetylation, AlphaScreen anti-acetyl-lysine; with virally co-expressed GCN5 acetyltransferase; hit rate 0.17% among 350,000; inhibition, % at 15.6 µM;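 active = every replicate shows inhibition of at least 40%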;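 also: 0% = neutral control wells and 100% = positive control wells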
Ecoli rRNA inh: inhibits bacterial ribosomal RNA function over humanized ribosomes | E. coli WT GFP vs humanized-ribosome RFP mutants, fluorescence, 24 h; stronger effect = lower value; DMSO median 0, no signal -100 | GFP signal change (wild-type ribosome), % (test concentration not listed) | hit rate 1.6% among 350,000 | AID 720706;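 active = significant combined selectivity score with lowered wild-type GFP, culture density cut under 30%, mutant RFP and density less affected; inactive = any of these conditions unmet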
Cneo AK release: causes C. neoformans cell lysis; adenylate kinase release luminescence, 4 h; normalised: neutral wells 0, clomiphene wells 100; lysis activity, % at 15 µM; hit rate 0.2% among 360,000; AID 651654;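 active = mean lysis activity across replicates of at least 80%, whatever share of replicates individually reach that level; inactive = mean lysis activity below 80%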
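Material: C. neoformans cells; Schedule: 4 h static compound exposure, 37 °C, read 1 h post-reagent; Measured by: adenylate kinase release luminescence; Read-out: signal increase indicating cell lysis; Controls: Clomiphene as positive lysis control.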
FGF22 binding: binders of recombinant human FGF22 by thermal shift; hit rate 1.5% among 340,000; SYPRO orange fluorescence; percent of sucrose octasulfate shift, DMSO zero; activity (Tm shift, normalised), % at 9.99 µM;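 active = mean Tm shift, scaled 0 neutral to 100 positive control, at about 1.3% or above, every replicate too, limit read from the data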
Target sequence (Q9HCT0 whole entry, looked up): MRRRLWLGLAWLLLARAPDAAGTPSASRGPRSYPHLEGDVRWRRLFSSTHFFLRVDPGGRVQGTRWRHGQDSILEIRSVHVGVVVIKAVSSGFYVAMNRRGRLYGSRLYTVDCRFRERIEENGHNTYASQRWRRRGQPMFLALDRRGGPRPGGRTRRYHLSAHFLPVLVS
PglD DTNB: blocks C. jejuni PglD acetyltransferase activity; purified PglD enzyme, DTNB colorimetric CoA detection; hit rate 0.098% among 360,000; inhibition, % at 12.5 µM; AID 602405; in the data active = inhibition above about 16%, passing the limit was not always enough
Vif imaging: blocks HIV Vif function; HEK293T cells, Vif self-association by quenched fluorescence, imaging, 24 h; inhibition, % at 7.49 µM; hit rate 0.35% among 340,000; in the data active = inhibition above about 50%, passing the limit was not always enough
Starred values were filed as active, the others as inactive; ? = inconclusive; / = no result given. The list is not random: actives were taken first. Their share in the collection is about 2.9%.

SMILES	PGC1a acetyl inh	Ecoli rRNA inh	Cneo AK release	FGF22 binding	PglD DTNB	Vif imaging
C[C@@H]1CN([C@@H](C)CO)C(=O)Cc2cc(NC(=O)Nc3ccc(C(F)(F)F)cc3)ccc2O[C@@H]1CN(C)S(=O)(=O)c1ccc(F)cc1	-9	6	/	/	/	/
CCC(=O)N(CCC1(C(C)C)CCOC(C)(C)C1)Cc1ccco1 (stereo not given)	8	/	1	/	4	109*
C[C@H](CO)N1C[C@H](C)[C@H](CN(C)Cc2ccncc2)Oc2c(NS(=O)(=O)c3cccs3)cccc2C1=O	-3	0	-4	0	-1	/
CCC(=O)Nc1ccc2c(c1)C(=O)N(C)C[C@H](OC)[C@H](C)CN(CC1CC1)[C@@H](C)CO2	7	1	8	0	-2	/
COc1ccc(NC(=O)Nc2cc(C(C)(C)C)on2)cc1OC	/	-26*	-1	0	-5	6
COc1cc(C(=O)NC(=S)Nc2ccccc2N2CCOCC2)cc(OC)c1OC	/	-6	80*	0	-6	-9
CCOc1cc(/C=C2/C(=N)N3C(=NC2=O)SN=C3S(=O)(=O)C(C)C)ccc1OC(=O)c1ccco1	5	0	-7	/	-4	-3
Oc1ccc(N=Nc2ccc3c(c2)OCCO3)c2cccnc12	4	4	/	0	/	5
COc1ccc(C=C(C(C)=O)C(=O)c2ccccc2)cc1	/	6	/	0	/	8
C=CCn1c(CCn2c3ccccc3c3ccccc32)n[nH]c1=S	6	-27*	-6	0	2	-4
O=C(c1cc(COc2ccc3ncccc3c2)on1)N1CCCCCC1	16	/	/	0	/	-12
CC(C)NC(=O)N(C)C[C@H]1OCCCC[C@@H](C)Oc2ccc(NC(=O)c3ccccc3)cc2C(=O)N([C@H](C)CO)C[C@H]1C	-10	-3	-1	0	-1	/
Cc1cc(Cl)ccc1Oc1ncnc2onc(C)c12	3	14	/	0	/	9
COCC(=O)N1C[C@H](C)[C@@H](OC)CN(C)C(=O)c2cc(NC(=O)c3cc(C)on3)ccc2OC[C@H]1C	4	2	/	/	/	/
Cc1ccc(NS(=O)(=O)c2cccc3nsnc23)cc1C	-11	-14	0	0	-2	-7
CCC(c1nc2ccccc2[nH]1)n1c(-c2ccc3cc[nH]c3c2)nc2ccccc21 (stereo not given)	/	-20	/	1.5*	/	/
O=S(=O)(c1ccccc1F)N1CCCCN2[C@H](CO)[C@@H](c3ccc(-c4ccccc4)cc3)[C@@H]2C1	-11	/	-1	-1	3	/
CCC(=O)N1[C@H](CO)[C@@H]2c3ccccc3N(C(=O)c3cnccn3)C[C@@H]21	2	7	-2	0	-6	/
CCOC(=O)C1=C(C)N=c2s/c(=C\c3cccc(OCC(=O)O)c3)c(=O)n2C1c1ccccc1OC (stereo not given)	55*	8	2	0	2	-3
CCCNC(=O)C[C@H]1CC[C@H]2[C@@H](COc3ccc(NC(=O)COC)cc3C(=O)N2C)O1	-9	/	2	0	0	/
CCOc1ccc(OCCn2nnc3ccccc3c2=O)cc1	/	2	/	44*	/	-2
O=C(N/N=C/c1ccc(O)cc1O)C(=O)N/N=C/c1ccc(O)cc1O	/	-24*	-4	0	-9	62*
CCOC(=O)C1C(=O)C=C(c2cccs2)CC1c1ccccc1C (stereo not given)	/	/	/	/	/	-2
Cc1ccc(S(=O)(=O)NCC[C@H]2CC[C@H](NC(=O)c3cnccn3)[C@@H](CO)O2)cc1	5	1	-1	0	4	/
COc1ccc(N2C(=O)c3n[nH]c(C)c3C2c2ccc(F)cc2)cc1 (stereo not given)	/	-32*	/	0	/	/
SMILES	PGC1a acetyl inh	Ecoli rRNA inh	Cneo AK release	FGF22 binding	PglD DTNB	Vif imaging
C[C@H]1CN([C@@H](C)CO)C(=O)c2cc(NS(=O)(=O)c3cn(C)cn3)ccc2O[C@@H]1CN(C)C(=O)Nc1ccc(C(F)(F)F)cc1	8	-7	3	0	-3	/
N#C/C(=C/c1ccccc1OCc1ccc(F)cc1)c1ccc(C(=O)O)cc1	-2	-48	-2	0	-4	-2
Cc1cc(NCc2ccccn2)n2ncc(-c3ccccc3)c2n1	0	-38*	-10	0	-3	0
O=S(=O)(Nc1cccc2ccccc12)c1cccc2nonc12	1	-27*	0	0	0	2
COc1ccc2c3c([nH]c2c1)[C@@H](CO)N(Cc1ccccn1)CC31CN(C(C)=O)C1	/	4	/	/	/	/
O=C(N/N=C/c1ccc(OC(F)F)cc1OC(F)F)c1cccc(S(=O)(=O)N2CCOCC2)c1	1	-4	/	44*	/	-4
CC(=O)Nc1cccc(-c2ccnc3c2CC(C(=O)Nc2ccc4c(c2)OCO4)O3)c1 (stereo not given)	-44	-22*	1	0	3	16
COc1cc(-c2nc3n(n2)C(c2ccncc2)C2=C(CCCC2=O)N3)cc(OC)c1OC (stereo not given)	/	4	/	44*	/	30
COc1ccc(-c2c(C)n([O-])c3c([n+]2=O)CCCCC3)cc1OC	-15	19	/	43*	/	9
CCN1C(=O)CS/C1=N\S(=O)(=O)c1ccc(Cl)cc1	11	17	6	42	-6	7
COc1ccc(NC(=O)CSCC(=O)Nc2ccc(C)c(S(=O)(=O)N3CCCCCC3)c2)cc1	/	-35*	0	0	1	-14
c1ccc(N2CCN(c3ccccc3)C2c2ccncc2)cc1	91*	-2	-3	0	-4	?
O=C(C[C@@H]1C[C@H]2c3cc(NC(=O)C4CCOCC4)ccc3O[C@H]2[C@H](CO)O1)NCCc1ccccc1	-7	0	-7	0	1	/
O=C(CCl)Nc1cccc(Oc2ccccc2)c1	-18	-26*	2	43*	-5	-3
CCC(C)(CC(=O)O)CC(=O)Nc1cc(C(F)(F)F)cc(C(F)(F)F)c1 (stereo not given)	68*	6	/	0	/	3
Nc1ccc2ccccc2c1N=Nc1ccccc1	-4	-31*	1	0	7	2
C[C@@H]1CN([C@@H](C)CO)C(=O)c2cc(NC(=O)c3ccncc3)ccc2O[C@@H](C)CCCCO[C@@H]1CN(C)C(=O)NC1CCCCC1	0	-1	-3	0	2	/
CCNC(=S)Nc1ccc(N2CCCCC2)cc1	/	8	/	-1	/	-13
CC1CN(C)C(C)C/C1=N/Oc1ccccc1[N+](=O)[O-] (stereo not given)	1	-1	2	44*	-2	9
COc1ccc(C2C(C(C)=O)=C(O)C(=O)N2c2nccs2)c(OC)c1 (stereo not given)	/	12	/	45*	/	3
CC(C)NC(=O)Nc1cccc2c1O[C@@H](CN(C)C(=O)OC(C)(C)C)[C@@H](C)CN(C)C2=O	/	3	/	/	/	/
C[C@H]1CN([C@@H](C)CO)C(=O)Cc2cc(NC(=O)Cc3ccccc3)ccc2O[C@@H]1CN(C)CC1CC1	-2	3	6	0	-1	/
CN(C)CCCNC(=O)C[C@@H]1CC[C@H]2[C@H](COc3ccc(NC(=O)c4ccc5c(c4)OCO5)cc3C(=O)N2C)O1	-4	4	0	0	-1	/
Cc1ccc(CCC(=O)Nc2ccc(Cl)cc2)o1	72*	-3	-2	0	-3	-2
